Experimental data: ChEMBL document CHEMBL3596157, “Heteroaromatic analogs of the resveratrol analog DMU-212 as potent anti-cancer agents” (2015)

Key:
Format in all cases: functional
CAKI-1 = experiment: Growth inhibition of human Caki1 cells after 48 hrs by SRB assay; settings: CAKI-1, 48 h
Summary of the method: (§1)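 NCI-60 panel screen. Cells exposed for 48 h to five concentrations (10−4, 10−5, 10−6, 10−7 and 10−8 M). Sulforhodamine B optical density is read just before compound addition (time zero) and after 48 h, for both treated and vehicle-control wells. Percent growth is calculated against control. GI50 is the concentration giving a 50% reduction in net cell growth relative to cell numbers on day 0.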

[1] = Growth inhibition of human Hs578T cells after 48 hrs by SRB assay; settings: Hs-578T; summary of the method: as §1
SR = experiment: Growth inhibition of human SR cells after 48 hrs by SRB assay
Summary of the method: (§2)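 NCI-60 panel cells; preliminary single-dose screen at 10−5 M, then five-dose testing at 10−4 to 10−8 M (tenfold steps) with 48 h exposure. SRB-stained optical density read before compound addition (time zero), after 48 h with compound, and with vehicle control. Percent growth is calculated against control. GI50 is the concentration giving 50% reduction in net growth relative to day-0 cell number.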

[2] = Growth inhibition of human LOXIMVI cells after 48 hrs by SRB assay; settings: LOX IMVI; summary of the method: as §1
SK-OV-3 = experiment: Growth inhibition of human SKOV3 cells after 48 hrs by SRB assay; settings: SK-OV-3, 48 h; summary of the method: as §1
SK-MEL-2 = experiment: Growth inhibition of human SK-MEL-2 cells after 48 hrs by SRB assay; settings: SK-MEL-2, 48 h; summary of the method: as §1
OVCAR-5 = experiment: Growth inhibition of human OVCAR5 cells after 48 hrs by SRB assay; settings: OVCAR-5, 48 h; summary of the method: as §1
SK-MEL-28 = experiment: Growth inhibition of human SK-MEL-28 cells after 48 hrs by SRB assay; settings: SK-MEL-28, 48 h; summary of the method: as §1
NCI-H322M = experiment: Growth inhibition of human NCI-H322M cells after 48 hrs by SRB assay; summary of the method: as §1
OVCAR-4 = experiment: Growth inhibition of human OVCAR4 cells after 48 hrs by SRB assay; settings: OVCAR-4, 48 h; summary of the method: as §1
HT-29 = experiment: Growth inhibition of human HT-29 cells after 48 hrs by SRB assay; settings: HT-29, 48 h; summary of the method: as §1
TK-10 = experiment: Growth inhibition of human TK10 cells after 48 hrs by SRB assay; settings: TK-10, 48 h; summary of the method: as §2
NCI-H522 = experiment: Growth inhibition of human NCI-H522 cells after 48 hrs by SRB assay; settings: NCI-H522, 48 h; summary of the method: as §1
HCT-116 = experiment: Growth inhibition of human HCT116 cells after 48 hrs by SRB assay; settings: HCT-116, 48 h; summary of the method: as §1
[3] = Growth inhibition of human RPMI8226 cells after 48 hrs by SRB assay; settings: RPMI-8226, 48 h; summary of the method: as §1
UACC-62 = experiment: Growth inhibition of human UACC62 cells after 48 hrs by SRB assay; settings: UACC-62, 48 h; summary of the method: as §2
ACHN = experiment: Growth inhibition of human ACHN cells after 48 hrs by SRB assay; summary of the method: as §1
[4] = Growth inhibition of human COLO205 cells after 48 hrs by SRB assay; settings: COLO 205, 48 h; summary of the method: as §1
K562 = experiment: Growth inhibition of human K562 cells after 48 hrs by SRB assay; settings: K562, 48 h; summary of the method: as §1
SN12C = experiment: Growth inhibition of human SN12C cells after 48 hrs by SRB assay; summary of the method: as §1
OVCAR-8 = experiment: Growth inhibition of human OVCAR8 cells after 48 hrs by SRB assay; settings: OVCAR-8, 48 h; summary of the method: as §1
MCF7 = experiment: Growth inhibition of human MCF7 cells after 48 hrs by SRB assay; settings: MCF7, 48 h; summary of the method: as §1
[5] = Growth inhibition of human EKVX cells after 48 hrs by SRB assay; summary of the method: as §1
PC-3 = experiment: Growth inhibition of human PC3 cells after 48 hrs by SRB assay; settings: PC-3, 48 h; summary of the method: as §1
KM12 = experiment: Growth inhibition of human KM12 cells after 48 hrs by SRB assay; settings: KM12, 48 h; summary of the method: as §1
A549 = experiment: Growth inhibition of human A549/ATCC cells after 48 hrs by SRB assay; settings: A549, 48 h; summary of the method: as §1
CCRF-CEM = experiment: Growth inhibition of human CCRF-CEM cells after 48 hrs by SRB assay; summary of the method: as §1
MDA-MB-435 = experiment: Growth inhibition of human MDA-MB-435 cells after 48 hrs by SRB assay; settings: MDA-MB-435, 48 h; summary of the method: as §1
[6] = Growth inhibition of human RXF393 cells after 48 hrs by SRB assay; settings: RXF 393, 48 h; summary of the method: as §1
[7] = Growth inhibition of human HCC2998 cells after 48 hrs by SRB assay; settings: HCC 2998, 48 h; summary of the method: as §1
NCI-H460 = experiment: Growth inhibition of human NCI-H460 cells after 48 hrs by SRB assay; settings: NCI-H460, 48 h; summary of the method: as §1
IGROV-1 = experiment: Growth inhibition of human IGROV1 cells after 48 hrs by SRB assay; settings: IGROV-1, 48 h; summary of the method: as §1
[8] = Growth inhibition of human NCI-ADR-RES cells after 48 hrs by SRB assay; summary of the method: as §1
UO-31 = experiment: Growth inhibition of human UO31 cells after 48 hrs by SRB assay; settings: UO-31, 48 h; summary of the method: as §2
[9] = Growth inhibition of human MOLT4 cells after 48 hrs by SRB assay; settings: MOLT-4, 48 h; summary of the method: as §1
[10] = Growth inhibition of human SF539 cells after 48 hrs by SRB assay; settings: SF-539, 48 h; summary of the method: as §1
[11] = Growth inhibition of human SF295 cells after 48 hrs by SRB assay; settings: SF-295, 48 h; summary of the method: as §1
SNB-19 = experiment: Growth inhibition of human SNB19 cells after 48 hrs by SRB assay; settings: SNB-19, 48 h; summary of the method: as §1
OVCAR-3 = experiment: Growth inhibition of human OVCAR3 cells after 48 hrs by SRB assay; settings: OVCAR-3, 48 h; summary of the method: as §1
M14 = experiment: Growth inhibition of human M14 cells after 48 hrs by SRB assay; settings: M14, 48 h; summary of the method: as §1
SNB-75 = experiment: Growth inhibition of human SNB75 cells after 48 hrs by SRB assay; settings: SNB-75, 48 h; summary of the method: as §2
HOP-62 = experiment: Growth inhibition of human HOP62 cells after 48 hrs by SRB assay; settings: HOP-62, 48 h; summary of the method: as §1
SF-268 = experiment: Growth inhibition of human SF268 cells after 48 hrs by SRB assay; settings: SF-268, 48 h; summary of the method: as §1
UACC-257 = experiment: Growth inhibition of human UACC257 cells after 48 hrs by SRB assay; settings: UACC-257, 48 h; summary of the method: as §2
Malme-3M = experiment: Growth inhibition of human MALME-3M cells after 48 hrs by SRB assay; summary of the method: as §1
NCI-H23 = experiment: Growth inhibition of human NCI-H23 cells after 48 hrs by SRB assay; settings: NCI-H23, 48 h; summary of the method: as §1
NCI-H226 = experiment: Growth inhibition of human NCI-H226 cells after 48 hrs by SRB assay; settings: NCI-H226, 48 h; summary of the method: as §1
SK-MEL-5 = experiment: Growth inhibition of human SK-MEL-5 cells after 48 hrs by SRB assay; settings: SK-MEL-5, 48 h; summary of the method: as §1
DU-145 = experiment: Growth inhibition of human DU145 cells after 48 hrs by SRB assay; settings: DU-145, 48 h; summary of the method: as §1
A498 = experiment: Growth inhibition of human A498 cells after 48 hrs by SRB assay; settings: A498, 48 h; summary of the method: as §1
786-0 = experiment: Growth inhibition of human 786-0 cells after 48 hrs by SRB assay; settings: 786-0, 48 h; summary of the method: as §1
MDA-MB-231 = experiment: Growth inhibition of human MDA-MB-231/ATCC cells after 48 hrs by SRB assay; settings: MDA-MB-231, 48 h; summary of the method: as §1
[12] = Growth inhibition of human HOP92 cells after 48 hrs by SRB assay; settings: HOP-92, 48 h; summary of the method: as §1
U-251 = experiment: Growth inhibition of human U251 cells after 48 hrs by SRB assay; settings: U-251, 48 h; summary of the method: as §2
HCT-15 = experiment: Growth inhibition of human HCT15 cells after 48 hrs by SRB assay; settings: HCT-15, 48 h; summary of the method: as §1
SW-620 = experiment: Growth inhibition of human SW620 cells after 48 hrs by SRB assay; settings: SW-620, 48 h; summary of the method: as §2
[13] = Growth inhibition of human BT549 cells after 48 hrs by SRB assay; settings: BT-549, 48 h; summary of the method: as §1

COc1cc(/C=C/c2cc3ccccc3s2)cc(OC)c1OC showed a GI50 (CAKI-1) of 4350 nM, a GI50 [1] of 275 nM and a GI50 (SR) of 120 nM. The GI50 [2] was 382 nM, the GI50 (SK-OV-3) was 263 nM and the GI50 (SK-MEL-2) was 323 nM. It also gave a GI50 (OVCAR-5) of 547 nM, a GI50 (SK-MEL-28) of 346 nM and a GI50 (NCI-H322M) of 649 nM. The GI50 (OVCAR-4) was 553 nM, the GI50 (HT-29) was 234 nM and the GI50 (TK-10) was 566 nM. It also gave a GI50 (NCI-H522) of 153 nM, a GI50 (HCT-116) of 246 nM and a GI50 [3] of 268 nM. For the same molecule, the GI50 (UACC-62) was 185 nM, the GI50 (ACHN) was 810 nM and the GI50 [4] was 209 nM. The GI50 (K562) was 88 nM, the GI50 (SN12C) was 666 nM and the GI50 (OVCAR-8) was 352 nM. The GI50 (MCF7) was 285 nM, the GI50 [5] was 10300 nM and the GI50 (PC-3) was 276 nM. For the same molecule, the GI50 (KM12) was 213 nM, the GI50 (A549) was 310 nM and the GI50 (CCRF-CEM) was 262 nM. For the same molecule, the GI50 (MDA-MB-435) was 36 nM, the GI50 [6] was 168 nM and the GI50 [7] was 307 nM. The GI50 (NCI-H460) was 351 nM, the GI50 (IGROV-1) was 520 nM and the GI50 [8] was 70 nM. The GI50 (UO-31) was 513 nM, the GI50 [9] was 424 nM and the GI50 [10] was 299 nM. The GI50 [11] was 442 nM, the GI50 (SNB-19) was 362 nM and the GI50 (OVCAR-3) was 224 nM. It also gave a GI50 (M14) of 169 nM, a GI50 (SNB-75) of 190 nM and a GI50 (HOP-62) of 420 nM. For the same molecule, the GI50 (SF-268) was 985 nM, the GI50 (UACC-257) was 520 nM and the GI50 (Malme-3M) was 826 nM. For the same molecule, the GI50 (NCI-H23) was 324 nM, the GI50 (NCI-H226) was 442 nM and the GI50 (SK-MEL-5) was 267 nM. For the same molecule, the GI50 (DU-145) was 402 nM, the GI50 (A498) was 213 nM and the GI50 (786-0) was 445 nM. For the same molecule, the GI50 (MDA-MB-231) was 450 nM, the GI50 [12] was 322 nM and the GI50 (U-251) was 338 nM. The GI50 (HCT-15) was 328 nM, the GI50 (SW-620) was 293 nM and the GI50 [13] was 326 nM.
